PubChem BioAssay AID2237 (Johns Hopkins Ion Channel Center, 2010)
Out of some 310,000 compounds screened, about 1,500 (0.48%) were called active.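 Rule for the calls: active = B-score above 5 SD of library B-scores, and initial fluorescence ratio not above library mean plus 5 SD; inactive = the rest.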 Many of the other results were omitted from the sample, so actives are more common in it than they were.

These molecules were tested against Short transient receptor potential channel 4 (Mus musculus) (UniProt Q9QUQ5) (assay: TRPC4 cation channel opening, calcium rise – Fluo4 calcium, HEK293 TRPC4beta/mu-opioid cells, primary screen (AID 2237;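 for B-score: positive B-score marks a calcium rise read as TRPC4 activation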)). Settings: Fluo4 calcium fluorescence, at 10 µM; hits give high values.
In short: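 Technique: kinetic Fluo4 calcium fluorescence; Test system: TRPC4beta and mu-opioid receptor HEK293 stable cells; Measure: B-scored integrated calcium fluorescence ratio; Benchmarks: low control buffer alone, high control maximal DAMGO; Schedule: 45 min room-temperature Fluo4 loading, 110 s read.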

Sequence of Short transient receptor potential channel 4 (Mus musculus) (Q9QUQ5 whole entry, looked up): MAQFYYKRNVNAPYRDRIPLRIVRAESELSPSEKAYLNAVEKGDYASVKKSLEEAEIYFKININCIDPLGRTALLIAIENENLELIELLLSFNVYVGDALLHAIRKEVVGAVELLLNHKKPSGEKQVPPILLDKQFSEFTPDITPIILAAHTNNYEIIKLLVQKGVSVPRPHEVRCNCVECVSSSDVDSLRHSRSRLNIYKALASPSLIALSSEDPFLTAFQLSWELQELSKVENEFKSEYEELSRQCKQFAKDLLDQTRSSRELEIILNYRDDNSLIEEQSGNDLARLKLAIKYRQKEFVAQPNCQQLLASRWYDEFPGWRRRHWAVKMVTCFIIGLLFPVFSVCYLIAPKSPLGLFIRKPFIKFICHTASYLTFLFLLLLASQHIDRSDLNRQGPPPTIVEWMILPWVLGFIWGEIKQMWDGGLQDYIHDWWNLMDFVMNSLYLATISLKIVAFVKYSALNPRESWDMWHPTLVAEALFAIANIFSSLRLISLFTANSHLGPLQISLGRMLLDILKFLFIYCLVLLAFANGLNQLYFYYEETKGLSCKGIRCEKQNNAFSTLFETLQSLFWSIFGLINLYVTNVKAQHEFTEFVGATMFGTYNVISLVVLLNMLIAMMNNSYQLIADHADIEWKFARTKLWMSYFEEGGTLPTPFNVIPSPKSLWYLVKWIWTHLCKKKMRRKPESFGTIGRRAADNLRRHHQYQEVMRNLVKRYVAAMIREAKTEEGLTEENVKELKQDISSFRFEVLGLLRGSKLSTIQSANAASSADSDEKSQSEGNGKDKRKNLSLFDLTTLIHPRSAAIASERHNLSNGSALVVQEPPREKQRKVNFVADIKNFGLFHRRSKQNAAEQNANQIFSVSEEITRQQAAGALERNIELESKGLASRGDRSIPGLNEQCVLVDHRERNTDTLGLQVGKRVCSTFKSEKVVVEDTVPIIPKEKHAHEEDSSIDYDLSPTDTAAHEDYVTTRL

Structure (SMILES)	B-score
CCN1/C(=C\c2ccc3ccccc3[n+]2CC)Sc2cc(C)ccc21	425 (active)
CC#CC[N+](C)(C)CCCCCC	inactive
COC(=O)CC1=NN(c2nc(C)cc(C)n2)C(=O)C1	inactive
Cc1nc(CNS(=O)(=O)c2cccnc2)cs1	inactive
COc1ccc(CN2CCNC(=O)C2CC(=O)N(C)Cc2ccccn2)cc1OC (configuration not stated)	inactive
COc1ccc(CCN(C)CCN2C(=O)c3ccccc3C2=O)cc1OC	159 (active)
CCc1noc(C)c1C(=O)NNC(=O)c1ccc(F)cc1	inactive
COc1ccc(NC(=O)c2cc([N+](=O)[O-])ccc2NC(=O)CNC2CCCCC2C)c(OC)c1 (configuration not stated)	inactive
COc1cccc2cc(C(N)=O)/c(=N\NC(=O)c3ccccc3)oc12	inactive
O=C(NCCN1C(=O)S/C(=C\c2cccnc2)C1=O)c1ccc(S(=O)(=O)N2CCCC2)cc1	inactive
CCNS(=O)(=O)c1ccc(NC(=O)Nc2cccc(OC)c2)cc1	54 (active)
Oc1c(Cl)cc(Cl)c(Cl)c1Cc1c(O)c(Cl)cc(Cl)c1Cl	53 (active)
C=C(C)CSc1nnc(-c2ccc(C)cc2)n1N	inactive
O=C(Nc1ccc2sc3ccccc3c(=O)c2c1)c1ccccc1Cl	inactive
COc1ccc(-c2nn(-c3ccccc3)cc2C(=O)Nc2nc(CC(C)=O)ns2)cc1	inactive
CCN(CC(=O)Nc1ccc(S(=O)(=O)N2CCCC2)cc1)CC(=O)Nc1cccc(OC)c1	inactive
O=C(COc1ccc(Br)cc1F)NC1CCN(Cc2ccccc2)CC1	inactive
CC(C)Oc1c(Br)cc(Br)cc1/C=N/NC(N)=S	inactive
O=C(Nc1ccc(F)c(Cl)c1)C1CCN(S(=O)(=O)c2cccnc2)CC1	inactive
Cc1cc(C)c2nc(N3CCC(C(=O)NCCN4CCOCC4)CC3)sc2c1	inactive
Cc1ccc(NC(=O)c2csc3c2CCCC3)cc1	inactive
Cc1ccc(C(=O)NC23CC4CC(CC(C4)C2)C3)c(Cl)c1	inactive

Structure (SMILES)	B-score
CCOC(=O)c1cc(C#N)c(N2CCCCC2)nc1-c1ccccc1	inactive
CC(=O)c1nc2ccccc2n1Cc1ccccc1	inactive
C=CCc1ccc(OCCOc2cccc(/C=N/n3cnnc3)c2)c(OC)c1	inactive
CN(C)CCN(C(=O)C1CCCCC1)c1nc2cc3c(cc2s1)OCO3	66 (active)
COc1ccc(C(=O)NC(=S)NNC(=O)c2c(-c3ccccc3)noc2C)cc1	133 (active)
CC1(C)C=C2[C@H]3CC[C@@H]4[C@@]5(C)CCC(=O)C(C)(C)[C@@H]5CC[C@@]4(C)[C@]3(C)CC[C@@]2(C(=O)O)CC1	inactive
C=CCN(C(=O)c1cc(C)cc(C)c1)C1(C(=O)Nc2ccccc2)CCN(C(C)C)CC1	inactive
COc1cc(CO)ccc1OCC(=O)Nc1cccc2ccccc12	inactive
O=S(=O)(c1ccccc1)N1CCC(c2ccccc2)CC1	inactive
CC1CCCCN1S(=O)(=O)c1ccc(C(=O)Nc2nnc(-c3cccs3)o2)cc1 (configuration not stated)	74 (active)
CN1CCN(NC(=O)Nc2ccc(Br)cc2)CC1	inactive
CC(=O)c1ccc(S(=O)(=O)Nc2ccc(-c3ccc4nncn4n3)cc2)cc1	inactive
Cc1ccc(CN2CCN(Cc3ccccc3-c3ccco3)CC2CCO)o1 (configuration not stated)	inactive
CCOC(=O)C1(CC2CCCCO2)CCN(Cc2nc(-c3cccs3)oc2C)CC1 (configuration not stated)	73 (active)
O=C(Nc1cccnc1)c1cc(Cl)ccc1Cl	inactive
CC(NC(=O)COC(=O)c1ccc(Cl)cc1O)c1ccc(F)cc1 (configuration not stated)	inactive
Cc1onc(-c2ccccc2)c1C(=O)Nc1ccccc1C#N	inactive
CC(C)N(Cc1nnc(-c2ccc(Cl)cc2)o1)C(=O)C1=COCCO1	inactive
CCOC(=O)c1cnn(Cc2ccccc2Cl)c1N	inactive
COc1ccc(C(CNCC(=O)Nc2ccccc2F)N(C)C)cc1 (configuration not stated)	108 (active)
CCCC(C(=O)NC1CCCC1)N(C(=O)Cn1nnc(-c2ccc(C)o2)n1)c1cccc(O)c1 (configuration not stated)	inactive
O=C(OCCN=C1NS(=O)(=O)c2ccccc21)c1cccc([N+](=O)[O-])c1	inactive

Structure (SMILES)	B-score
CC1(C)CC(N2CCN(C(c3ccccc3)c3ccccc3)CC2)=CC(=[N+]2CCCCC2)C1	inactive
COC(=O)C1=C(C)N(C)C(=S)NC1c1ccccc1 (configuration not stated)	inactive
COc1ccc(Cl)cc1NC(=O)CNc1ccccc1F	inactive
CN1C(CC(=O)Nc2ccc(Br)cc2)c2ccccc2CC1(C)C (configuration not stated)	109 (active)
CC(C[N+](C)(C)C)OC(N)=O (configuration not stated)	inactive
CC1(C)CC(=O)c2ccc(O)cc2O1	inactive
Cc1ccc(OCC(=O)NNC(=S)NCc2ccccc2)cc1	inactive
CCOc1ccc(NS(=O)(=O)c2ccc(C(=O)NCC(c3ccccc3OC)N3CCCC3)cc2)cc1 (configuration not stated)	inactive
CCC1(CC)Cc2ccccc2-c2nc(CCl)[nH]c(=O)c21	inactive
CC(C)N(Cc1ccccc1)C(=O)COC(=O)c1cnccn1	inactive
O=c1[nH]c(CN2CCN(S(=O)(=O)c3ccc4c(c3)OCCO4)CC2)nc2sc3c(c12)CCCC3	inactive
O=c1[nH]c2ccccc2s1	inactive
CSCc1nnc(NC(=O)c2ccc(S(=O)(=O)N3CCCCC3C)cc2)o1 (configuration not stated)	inactive
O=C(CCCN=C1NS(=O)(=O)c2ccccc21)OCC(=O)c1ccc(F)c(F)c1	50 (active)
CCCn1nc(C(=O)N2CCCc3ccccc32)c2ccccc2c1=O	inactive
CN(CCc1ccccn1)C(=O)c1ccc(OC2CCN(CCc3ccccc3)CC2)cc1	inactive
CC(=O)N1CCN(CC(c2ccccc2)c2ccccc2)CC1	inactive
CCCc1nc2c(C)cc(-c3nc4ccccc4n3C)cc2n1Cc1ccc(-c2ccccc2C(=O)O)cc1	95 (active)
C/C(=N/OC(=O)c1ccc(Br)cc1)c1ccc(C)cc1	inactive
OC(CNCc1ccc2c(c1)OCO2)COc1ccccc1 (configuration not stated)	inactive
CCCc1ccc(OCCNC(=O)c2ccco2)cc1	inactive
N#CC1(NC(=O)COC(=O)CCN=C2NS(=O)(=O)c3ccccc32)CCCCC1	inactive

Structure (SMILES)	B-score
CC(C)(C)S(=O)(=O)c1ccccc1-c1noc(-c2ccccc2)c1C(N)=O	inactive
CCCN(CCC)CCCNC(=O)CNC(=O)c1nn(-c2ccc(OC)cc2)c(=O)c2ccccc12	93 (active)
COc1ccc2c(c1)OC(O)(C(F)(F)C(F)F)CC2=O (configuration not stated)	82 (active)
CCC(=O)Nc1nnc(S(=O)(=O)N(CC(C)C)c2ccccc2)s1	inactive
CCN(CC)CCN(C(=O)c1cc(Cl)sc1Cl)c1nc2cc3c(cc2s1)OCO3	inactive
CCN1C(=O)[C@H]2[C@@H](c3ccc(-c4ccc(OC)cc4)cc3)N[C@@](Cc3ccccc3)(C(=O)OC)[C@H]2C1=O	inactive
CCc1cccc(C)c1NS(=O)(=O)c1cc(Br)cnc1N	inactive
OCCNCCOc1ccc(Cl)c(Cl)c1	70 (active)
CC(Oc1ccc2ccccc2c1)C(=O)NNC(=S)NC(=O)c1ccco1 (configuration not stated)	65 (active)
CC(=O)Nc1nc2ccccc2n1Cc1ccc(C)cc1	inactive
COc1ccc(C)cc1NC(=O)Nc1ccccc1SC	inactive
CCOc1ccccc1CNS(=O)(=O)c1cc(-c2cc(C)no2)ccc1C	inactive
Cc1ccc(-c2nn(-c3ccccc3)cc2CN(Cc2ccccc2)C(=O)CCC(=O)O)o1	inactive
Cc1ccc(S(=O)(=O)NCC(=O)N(CC(=O)NCC2CCCO2)c2cccc(F)c2)cc1 (configuration not stated)	inactive
CCOc1ccc(N(CC(=O)NCCc2ccc(OC)cc2)S(C)(=O)=O)cc1	inactive
COc1ccc(N(CC(=O)Nc2ccc(C)cc2C)S(=O)(=O)c2ccccc2[N+](=O)[O-])c(OC)c1	inactive
Cc1ccc(S(=O)(=O)N2CCC(N3CCCCCC3)CC2)cc1	inactive
O=S(=O)(NCCc1csc(-c2ccccc2)n1)c1cccnc1	102 (active)
COc1ccc(C(=O)NC(=S)NC2CCCCC2)cc1	inactive
COc1ccc(C)cc1N(CC(=O)N1CCCC1)S(=O)(=O)c1ccccc1	inactive
COc1ccc(N2CCN(C(=O)CCNC(=O)c3ccc(Br)cc3)CC2)cc1	inactive
Cc1ccc(C(=O)NNC(=O)C(C)Oc2ccc3ccccc3c2)o1 (configuration not stated)	inactive

Structure (SMILES)	B-score
COc1ccccc1N1CCN(c2nc(C)cc(=O)[nH]2)CC1	inactive
CCCc1ccc(OCC(O)CN2CCN(CCO)CC2)cc1 (configuration not stated)	inactive
Cc1onc(-c2ccccc2)c1C(=O)NNC(=S)NC(=O)c1ccc(F)cc1	185 (active)
COCCN1C2=C(COC(C)(C)C2)C(=S)NC1c1ccccc1 (configuration not stated)	76 (active)
COc1cccc2c1CCC(NC(C)=O)C2=O (configuration not stated)	inactive
CN(CC(=O)Nc1ccccc1Cl)C(=O)COc1cccc2c1OC(C)(C)C2	inactive
OCCNCCCCOc1ccccc1F	inactive
CC1(C)C2CCC13CS(=O)(=O)NC3C2 (configuration not stated)	inactive
Cc1[nH]c2ccccc2c1-c1ccc(Cl)nn1	inactive
CCOc1ccc(NS(=O)(=O)c2ccc(C(=O)NC3CCN(Cc4ccccc4)CC3)cc2)cc1	49 (active)
COc1ccc(Cl)cc1S(=O)(=O)N1CCC(O)(c2ccc(Cl)cc2)CC1	inactive
Cc1cc(C)c(C(=O)CSc2nc(C)cc(=O)[nH]2)c(C)c1	inactive
COc1ccc(CN2CCCC(C(=O)c3ccc(Cl)cc3)C2)cc1Cn1cncn1 (configuration not stated)	48 (active)
COC(=O)CC(=O)N1CCN(c2ccc(Cl)c(Cl)c2)CC1	inactive
CCOc1ccccc1C1CC(c2ccc(Cl)cc2)Nc2nc(N)nn21 (configuration not stated)	116 (active)
O=C(NCc1ccccc1)C1=C[C@@H](C2CCCCC2)C[C@@H](OCc2ccc(CO)cc2)O1	151 (active)
COc1cc(OC)c(-n2c(C)cc(C=O)c2C)cc1Cl	inactive
Cc1cccc(-c2nc3ccccc3c(=O)n2NC(=O)Cc2ccc(Cl)cc2)c1	inactive
COC(=O)C1(C)CC1(c1ccccc1)c1ccccc1 (configuration not stated)	inactive
